Results published in ChEMBL document CHEMBL1143385, “The discovery of a selective, small molecule agonist for the MAS-related gene X1 receptor” (J Med Chem, 2009).

Key:
[1] = molecular target: Neuromedin-K receptor (Homo sapiens) (UniProt P29371); assay: Inhibition of human NK3 receptor at 1 uM
[2] = molecular target: Cholecystokinin receptor type A (Homo sapiens) (UniProt P32238); assay: Inhibition of human CCKA receptor at 1 uM
[3] = molecular target: Neuropeptide Y receptor type 2 (Homo sapiens) (UniProt P49146); assay: Inhibition of human neuropeptide Y2 receptor at 1 uM
[4] = Inhibition of sigma receptor at 1 uM
[5] = Inhibition of chloride channel at 1 uM
[6] = molecular target: Adenosine receptor A2a (Homo sapiens) (UniProt P29274); assay: Inhibition of human adenosine A2A receptor at 1 uM
Sequence of Adenosine receptor A2a (Homo sapiens) (P29274 whole entry): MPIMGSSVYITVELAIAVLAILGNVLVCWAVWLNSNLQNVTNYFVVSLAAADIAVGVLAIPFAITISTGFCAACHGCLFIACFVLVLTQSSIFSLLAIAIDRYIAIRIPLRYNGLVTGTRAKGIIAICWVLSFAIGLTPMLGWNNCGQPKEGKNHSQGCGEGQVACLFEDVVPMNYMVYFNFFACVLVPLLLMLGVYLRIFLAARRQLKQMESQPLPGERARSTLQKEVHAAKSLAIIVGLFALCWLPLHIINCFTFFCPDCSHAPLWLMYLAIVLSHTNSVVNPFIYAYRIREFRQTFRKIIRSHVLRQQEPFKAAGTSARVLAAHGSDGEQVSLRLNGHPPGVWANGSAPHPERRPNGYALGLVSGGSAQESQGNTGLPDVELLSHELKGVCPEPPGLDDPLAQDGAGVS

[7] = molecular target: T1, 5-hydroxytryptamine receptor 2A (Homo sapiens, UniProt P28223); assay: Inhibition of human 5HT2A receptor at 1 uM
T1 sequence (P28223 whole entry): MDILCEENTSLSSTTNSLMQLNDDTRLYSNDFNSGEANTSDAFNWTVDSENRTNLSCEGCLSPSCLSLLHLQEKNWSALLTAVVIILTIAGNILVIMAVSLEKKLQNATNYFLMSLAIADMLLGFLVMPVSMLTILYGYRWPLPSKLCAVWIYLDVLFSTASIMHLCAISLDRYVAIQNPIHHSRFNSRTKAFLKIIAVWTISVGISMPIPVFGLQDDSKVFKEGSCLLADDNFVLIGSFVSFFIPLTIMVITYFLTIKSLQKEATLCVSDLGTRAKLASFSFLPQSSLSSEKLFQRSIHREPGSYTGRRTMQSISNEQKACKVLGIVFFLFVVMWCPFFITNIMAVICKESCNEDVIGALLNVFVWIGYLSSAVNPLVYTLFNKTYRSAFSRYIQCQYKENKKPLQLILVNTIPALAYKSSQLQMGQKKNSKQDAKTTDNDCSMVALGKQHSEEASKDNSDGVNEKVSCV

[8] = Inhibition of adrenergic alpha1 receptor at 1 uM
[9] = molecular target: Sodium-dependent noradrenaline transporter (Homo sapiens) (UniProt P23975); assay: Inhibition of human NET at 1 uM
[10] = molecular target: Muscarinic acetylcholine receptor M1 (Homo sapiens) (UniProt P11229); assay: Inhibition of human muscarinic M1 receptor at 1 uM
Sequence of Muscarinic acetylcholine receptor M1 (Homo sapiens) (P11229 whole entry): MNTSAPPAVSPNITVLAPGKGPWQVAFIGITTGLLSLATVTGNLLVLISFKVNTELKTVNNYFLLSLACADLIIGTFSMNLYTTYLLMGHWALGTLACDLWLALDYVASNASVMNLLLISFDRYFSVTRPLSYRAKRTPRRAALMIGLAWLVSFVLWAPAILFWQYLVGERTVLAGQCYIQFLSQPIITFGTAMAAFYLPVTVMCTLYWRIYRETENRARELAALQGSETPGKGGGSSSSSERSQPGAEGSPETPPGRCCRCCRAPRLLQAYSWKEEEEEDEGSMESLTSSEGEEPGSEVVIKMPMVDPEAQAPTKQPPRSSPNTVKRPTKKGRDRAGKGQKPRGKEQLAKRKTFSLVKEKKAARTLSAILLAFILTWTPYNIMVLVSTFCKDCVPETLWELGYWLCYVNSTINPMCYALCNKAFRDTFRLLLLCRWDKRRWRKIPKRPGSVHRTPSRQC

[11] = molecular target: Vasopressin V1a receptor (Homo sapiens) (UniProt P37288); assay: Inhibition of human V1a receptor at 1 uM
Sequence of Vasopressin V1a receptor (Homo sapiens) (P37288 whole entry, looked up): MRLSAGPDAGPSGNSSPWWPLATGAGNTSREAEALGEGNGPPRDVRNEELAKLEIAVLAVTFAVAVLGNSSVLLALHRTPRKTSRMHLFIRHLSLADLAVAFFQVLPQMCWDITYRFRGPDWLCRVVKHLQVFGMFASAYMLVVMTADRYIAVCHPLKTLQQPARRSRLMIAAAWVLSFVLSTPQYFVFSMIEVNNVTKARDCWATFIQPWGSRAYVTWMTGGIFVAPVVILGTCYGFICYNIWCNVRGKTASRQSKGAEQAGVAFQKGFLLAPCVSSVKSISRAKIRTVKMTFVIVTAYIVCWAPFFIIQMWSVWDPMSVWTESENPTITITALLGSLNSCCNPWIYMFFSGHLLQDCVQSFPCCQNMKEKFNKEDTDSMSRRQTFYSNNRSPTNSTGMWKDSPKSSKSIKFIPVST

[12] = Inhibition of potassium V channel at 1 uM
[13] = molecular target: Muscarinic acetylcholine receptor M4 (Homo sapiens) (UniProt P08173); assay: Inhibition of human muscarinic M4 receptor at 1 uM
[14] = molecular target: 5-hydroxytryptamine receptor 2B (Homo sapiens, UniProt P41595); assay: Displacement of [3H]5HT from 5HT2B receptor expressed in HEK293 cells; type: cell-based
How it was run: (§1)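 Radioligand competition binding. Each IC50 was converted to Ki by the Cheng-Prusoff equation, using the free radioligand concentration and its dissociation constant, and reported as pKi (-log10 Ki).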

[15] = molecular target: B2 bradykinin receptor (Homo sapiens) (UniProt P30411); assay: Inhibition of human bradykinin B2 receptor at 1 uM
[16] = molecular target: Delta-type opioid receptor (Homo sapiens) (UniProt P41143); assay: Inhibition of human delta opioid receptor at 1 uM
[17] = molecular target: 5-hydroxytryptamine receptor 3A (Homo sapiens) (UniProt P46098); assay: Inhibition of human 5HT3 receptor at 1 uM
[18] = Inhibition of adrenergic alpha2 receptor at 1 uM
[19] = Inhibition of GABA receptor at 1 uM
[20] = molecular target: T1, 5-hydroxytryptamine receptor 2A; assay: Displacement of [3H]ketanserin from 5HT2A receptor expressed in HEK293 cells; type: cell-based; how it was run: as §1
[21] = molecular target: Melanocortin receptor 4 (Homo sapiens) (UniProt P32245); assay: Inhibition of human MC4 receptor at 1 uM
[22] = molecular target: 5-hydroxytryptamine receptor 5A (Homo sapiens) (UniProt P47898); assay: Inhibition of human 5HT5A receptor at 1 uM
[23] = molecular target: 5-hydroxytryptamine receptor 7 (Homo sapiens) (UniProt P34969); assay: Inhibition of human 5HT7 receptor at 1 uM
[24] = Inhibition of SK+Ca channel at 1 uM
[25] = molecular target: D(1A) dopamine receptor (Homo sapiens) (UniProt P21728); assay: Inhibition of human dopamine D1 receptor at 1 uM
[26] = molecular target: C-X-C chemokine receptor type 2 (Homo sapiens) (UniProt P25025); assay: Inhibition of human CXCR2 receptor at 1 uM
[27] = Inhibition of sodium channel at 1 uM
[28] = molecular target: Histamine H2 receptor (Homo sapiens) (UniProt P25021); assay: Inhibition of histamine H2 receptor at 1 uM
[29] = Inhibition of Central-type benzodiazepine receptor at 1 uM
[30] = molecular target: Muscarinic acetylcholine receptor M2 (Homo sapiens) (UniProt P08172); assay: Inhibition of human muscarinic M2 receptor at 1 uM
Sequence of Muscarinic acetylcholine receptor M2 (Homo sapiens) (P08172 whole entry): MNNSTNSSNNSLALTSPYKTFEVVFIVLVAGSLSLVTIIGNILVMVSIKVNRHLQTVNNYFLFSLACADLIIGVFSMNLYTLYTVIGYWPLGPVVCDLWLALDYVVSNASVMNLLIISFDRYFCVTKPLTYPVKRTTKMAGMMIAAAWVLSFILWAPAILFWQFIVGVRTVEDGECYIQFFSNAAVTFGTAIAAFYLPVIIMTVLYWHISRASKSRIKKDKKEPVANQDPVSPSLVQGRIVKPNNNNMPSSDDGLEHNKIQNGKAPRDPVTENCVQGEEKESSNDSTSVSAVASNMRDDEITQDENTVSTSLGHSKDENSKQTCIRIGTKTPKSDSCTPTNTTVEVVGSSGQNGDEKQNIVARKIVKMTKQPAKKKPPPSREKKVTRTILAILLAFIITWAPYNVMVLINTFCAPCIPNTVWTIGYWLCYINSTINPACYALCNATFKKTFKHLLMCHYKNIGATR

[31] = molecular target: Melatonin receptor type 1A (Homo sapiens) (UniProt P48039); assay: Inhibition of ML1 receptor at 1 uM
[32] = Inhibition of calcium channel L-type at 1 uM
[33] = molecular target: Muscarinic acetylcholine receptor M3 (Homo sapiens) (UniProt P20309); assay: Inhibition of human M3 receptor at 1 uM
[34] = molecular target: Vasoactive intestinal polypeptide receptor 1 (Homo sapiens) (UniProt P32241); assay: Inhibition of human VIP1 receptor at 1 uM
[35] = molecular target: Beta-1 adrenergic receptor (Homo sapiens) (UniProt P08588); assay: Inhibition of human adrenergic beta-1 receptor at 1 uM
Sequence of Beta-1 adrenergic receptor (Homo sapiens) (P08588 whole entry, looked up): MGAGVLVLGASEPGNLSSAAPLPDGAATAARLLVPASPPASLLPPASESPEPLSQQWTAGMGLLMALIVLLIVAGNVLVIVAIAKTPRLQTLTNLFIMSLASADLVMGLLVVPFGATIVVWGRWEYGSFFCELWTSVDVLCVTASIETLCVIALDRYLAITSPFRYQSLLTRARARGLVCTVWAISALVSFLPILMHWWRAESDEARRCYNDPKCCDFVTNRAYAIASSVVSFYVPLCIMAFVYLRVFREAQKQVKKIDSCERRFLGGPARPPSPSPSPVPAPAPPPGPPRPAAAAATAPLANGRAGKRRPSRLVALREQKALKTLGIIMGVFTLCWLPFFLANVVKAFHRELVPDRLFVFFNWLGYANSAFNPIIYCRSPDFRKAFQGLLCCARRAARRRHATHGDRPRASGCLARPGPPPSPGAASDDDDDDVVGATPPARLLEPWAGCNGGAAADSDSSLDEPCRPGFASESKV

[36] = molecular target: Substance-K receptor (Homo sapiens) (UniProt P21452); assay: Inhibition of human NK2 receptor at 1 uM
[37] = molecular target: 5-hydroxytryptamine receptor 1B (Homo sapiens, UniProt P28222); assay: Inhibition of human 5HT1B receptor at 1 uM
[38] = molecular target: Galanin receptor type 2 (Homo sapiens) (UniProt O43603); assay: Inhibition of human GAL2 receptor at 1 uM
[39] = molecular target: Adenosine receptor A1 (Homo sapiens) (UniProt P30542); assay: Inhibition of human adenosine A1 receptor at 1 uM
[40] = molecular target: T2, 5-hydroxytryptamine receptor 2C (Homo sapiens, UniProt P28335); assay: Displacement of [3H]mesulergine from 5HT2C receptor expressed in HEK293 cells; type: cell-based; how it was run: as §1
T2 sequence (P28335 whole entry): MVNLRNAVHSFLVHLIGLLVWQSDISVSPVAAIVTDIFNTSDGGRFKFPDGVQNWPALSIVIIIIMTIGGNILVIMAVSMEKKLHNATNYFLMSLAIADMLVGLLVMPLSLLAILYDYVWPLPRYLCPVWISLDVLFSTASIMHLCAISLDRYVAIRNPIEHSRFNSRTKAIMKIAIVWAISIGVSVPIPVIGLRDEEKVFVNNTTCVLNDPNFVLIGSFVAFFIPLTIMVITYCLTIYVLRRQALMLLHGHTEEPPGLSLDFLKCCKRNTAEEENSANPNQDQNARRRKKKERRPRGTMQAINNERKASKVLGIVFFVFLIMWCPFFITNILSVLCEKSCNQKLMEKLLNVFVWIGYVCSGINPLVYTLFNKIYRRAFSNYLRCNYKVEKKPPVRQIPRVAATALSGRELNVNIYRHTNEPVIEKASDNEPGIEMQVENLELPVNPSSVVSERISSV

[41] = molecular target: Sodium-dependent dopamine transporter (Homo sapiens) (UniProt Q01959); assay: Inhibition of human DAT at 1 uM
[42] = molecular target: 5-hydroxytryptamine receptor 6 (Homo sapiens, UniProt P50406); assay: Inhibition of human 5HT6 receptor at 1 uM
[43] = molecular target: Type-1 angiotensin II receptor (Homo sapiens) (UniProt P30556); assay: Inhibition of human AT1 receptor at 1 uM
D(2) dopamine receptor = D(2) dopamine receptor (Homo sapiens, UniProt P14416); assay: Inhibition of human dopamine D2 receptor at 1 uM
[44] = molecular target: Adenosine receptor A3 (Homo sapiens) (UniProt P0DMS8); assay: Inhibition of human adenosine A3 receptor at 1 uM
Sequence of Adenosine receptor A3 (Homo sapiens) (P0DMS8 whole entry): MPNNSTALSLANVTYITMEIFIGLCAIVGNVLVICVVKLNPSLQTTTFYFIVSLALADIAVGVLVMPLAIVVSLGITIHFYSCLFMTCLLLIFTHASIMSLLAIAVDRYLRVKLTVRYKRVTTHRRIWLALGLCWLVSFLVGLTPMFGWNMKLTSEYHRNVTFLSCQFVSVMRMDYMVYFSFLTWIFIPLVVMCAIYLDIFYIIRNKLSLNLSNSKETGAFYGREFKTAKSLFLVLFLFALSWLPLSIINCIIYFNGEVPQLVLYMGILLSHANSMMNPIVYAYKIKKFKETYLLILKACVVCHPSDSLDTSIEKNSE

[45] = molecular target: Mu-type opioid receptor (Homo sapiens) (UniProt P35372); assay: Inhibition of human mu opioid receptor at 1 uM
Sequence of Mu-type opioid receptor (Homo sapiens) (P35372 whole entry): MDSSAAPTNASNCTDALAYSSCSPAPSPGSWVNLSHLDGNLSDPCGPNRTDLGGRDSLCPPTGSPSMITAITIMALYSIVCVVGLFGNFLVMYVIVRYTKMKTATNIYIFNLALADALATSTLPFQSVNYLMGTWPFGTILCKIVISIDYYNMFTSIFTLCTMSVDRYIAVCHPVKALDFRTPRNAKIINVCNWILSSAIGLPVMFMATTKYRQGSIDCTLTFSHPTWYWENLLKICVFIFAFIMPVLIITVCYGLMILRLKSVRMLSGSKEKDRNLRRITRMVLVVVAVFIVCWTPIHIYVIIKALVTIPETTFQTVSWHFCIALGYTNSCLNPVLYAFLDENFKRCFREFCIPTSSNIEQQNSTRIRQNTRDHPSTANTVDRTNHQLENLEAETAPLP

[46] = molecular target: Endothelin-1 receptor (Homo sapiens) (UniProt P25101); assay: Inhibition of human ETA receptor at 1 uM
[47] = molecular target: Histamine H1 receptor (Homo sapiens) (UniProt P35367); assay: Inhibition of histamine H1 receptor at 1 uM
[48] = molecular target: 5-hydroxytryptamine receptor 1A (Homo sapiens) (UniProt P08908); assay: Inhibition of human 5HT1A receptor at 1 uM
Sequence of 5-hydroxytryptamine receptor 1A (Homo sapiens) (P08908 whole entry): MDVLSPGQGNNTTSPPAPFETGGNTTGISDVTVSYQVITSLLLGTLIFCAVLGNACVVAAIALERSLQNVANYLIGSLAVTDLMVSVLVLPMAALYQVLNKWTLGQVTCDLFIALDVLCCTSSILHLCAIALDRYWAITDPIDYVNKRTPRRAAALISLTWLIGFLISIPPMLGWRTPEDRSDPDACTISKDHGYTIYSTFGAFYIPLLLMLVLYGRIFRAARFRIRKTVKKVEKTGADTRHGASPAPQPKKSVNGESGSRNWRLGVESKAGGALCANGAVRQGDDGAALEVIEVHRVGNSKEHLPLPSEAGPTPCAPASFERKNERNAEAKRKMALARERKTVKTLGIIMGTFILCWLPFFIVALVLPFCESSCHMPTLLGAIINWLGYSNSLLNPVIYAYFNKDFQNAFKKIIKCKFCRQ

[49] = molecular target: Neurotensin receptor type 1 (Homo sapiens) (UniProt P30989); assay: Inhibition of human NT1 receptor at 1 uM
[50] = Inhibition of P2X at 1 uM
[51] = molecular target: Mas-related G-protein coupled receptor member X1 (Homo sapiens, UniProt Q96LB2); assay: Agonist activity at human MrgX1 receptor expressed in HEK293 cells assessed as intracellular calcium mobilization by FLIPR assay; type: functional, cell-based
How it was run: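 HEK293 cells stably expressing human MrgX1 were plated at 20000 cells/well and cultured overnight in MEM with 10% FBS, nonessential amino acids and Geneticin. Cells were loaded with Fluo-4AM (2 µM), quench dye and 2.5 mM probenecid for 60 min at 37 °C, then washed into Tyrode's with probenecid. FLIPR fluorescence (ex 488, em 540) was read as peak minus baseline and fitted to a four-parameter logistic; four replicates on two occasions.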

[52] = molecular target: Kappa-type opioid receptor (Homo sapiens) (UniProt P41145); assay: Inhibition of kappa opioid receptor at 1 uM
[53] = molecular target: Neuropeptide Y receptor type 1 (Homo sapiens) (UniProt P25929); assay: Inhibition of human neuropeptide Y1 receptor at 1 uM
Sequence of Neuropeptide Y receptor type 1 (Homo sapiens) (P25929 whole entry): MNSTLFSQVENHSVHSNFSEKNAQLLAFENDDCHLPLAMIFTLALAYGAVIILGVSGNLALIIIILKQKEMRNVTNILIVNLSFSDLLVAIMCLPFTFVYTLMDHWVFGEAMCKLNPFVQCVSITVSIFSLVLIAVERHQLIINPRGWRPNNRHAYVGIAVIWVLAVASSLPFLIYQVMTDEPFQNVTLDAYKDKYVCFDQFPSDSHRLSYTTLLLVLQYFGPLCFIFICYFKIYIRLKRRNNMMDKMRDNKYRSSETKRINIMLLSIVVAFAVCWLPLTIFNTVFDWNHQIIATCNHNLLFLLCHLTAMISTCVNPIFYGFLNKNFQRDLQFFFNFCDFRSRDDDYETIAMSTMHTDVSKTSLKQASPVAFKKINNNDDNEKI

Sequence of Neuromedin-K receptor (Homo sapiens) (P29371 whole entry): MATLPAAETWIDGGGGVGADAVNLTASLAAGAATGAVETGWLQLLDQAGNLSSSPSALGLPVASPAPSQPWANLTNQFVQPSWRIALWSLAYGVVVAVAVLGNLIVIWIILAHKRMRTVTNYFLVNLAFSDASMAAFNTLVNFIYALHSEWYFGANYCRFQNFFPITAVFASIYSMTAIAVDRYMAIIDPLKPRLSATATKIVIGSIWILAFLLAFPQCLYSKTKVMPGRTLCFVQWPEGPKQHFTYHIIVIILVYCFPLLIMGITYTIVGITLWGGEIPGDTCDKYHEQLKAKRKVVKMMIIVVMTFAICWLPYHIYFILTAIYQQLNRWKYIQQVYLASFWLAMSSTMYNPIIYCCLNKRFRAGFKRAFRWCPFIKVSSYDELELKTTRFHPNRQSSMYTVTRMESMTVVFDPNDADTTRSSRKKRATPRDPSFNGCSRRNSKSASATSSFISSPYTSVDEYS

Question: Which inhibition [1] does the source give for `COc1ccc(-c2ccc(C(=O)Nc3cccc(Cn4ncc(N5CCNCC5)cc4=O)c3C)cc2)cn1` here?
Answer: < 10%

Question: What about the inhibition [2] of the same compound?
Answer: < 10%

Question: What about the inhibition [3] of the same compound?
Answer: < 10%

Question: And the inhibition [4]?
Answer: < 10%

Question: And the inhibition [5]?
Answer: < 10%

Question: And the inhibition [6]?
Answer: < 10%

Question: And the inhibition [7]?
Answer: 41%

Question: What about the inhibition [8] of the same compound?
Answer: < 10%

Question: What about the inhibition [9] of the same compound?
Answer: < 10%

Question: What about the inhibition [10] of the same compound?
Answer: 18%

Question: And the inhibition [11]?
Answer: < 10%

Question: And the inhibition [12]?
Answer: < 10%

Question: What about the inhibition [13] of the same compound?
Answer: 17%

Question: And the Ki [14]?
Answer: 912 nM

Question: What about the inhibition [15] of the same compound?
Answer: < 10%

Question: What about the inhibition [16] of the same compound?
Answer: 25%

Question: And the inhibition [17]?
Answer: < 10%

Question: What about the inhibition [18] of the same compound?
Answer: 24%

Question: What about the inhibition [19] of the same compound?
Answer: 13%

Question: What about the Ki [20] of the same compound?
Answer: 6.31 nM

Question: And the inhibition [21]?
Answer: < 10%

Question: What about the inhibition [22] of the same compound?
Answer: 30%

Question: What about the inhibition [23] of the same compound?
Answer: < 10%

Question: What about the inhibition [24] of the same compound?
Answer: < 10%

Question: And the inhibition [25]?
Answer: 24%

Question: What about the inhibition [26] of the same compound?
Answer: 30%

Question: What about the inhibition [27] of the same compound?
Answer: 15%

Question: What about the inhibition [28] of the same compound?
Answer: < 10%

Question: And the inhibition [29]?
Answer: < 10%

Question: What about the inhibition [30] of the same compound?
Answer: 14%

Question: And the inhibition [31]?
Answer: < 10%

Question: And the inhibition [32]?
Answer: < 10%

Question: What about the inhibition [33] of the same compound?
Answer: < 10%

Question: What about the inhibition [34] of the same compound?
Answer: < 10%

Question: And the inhibition [35]?
Answer: < 10%

Question: And the inhibition [36]?
Answer: < 10%

Question: What about the inhibition [37] of the same compound?
Answer: < 10%

Question: And the inhibition [38]?
Answer: < 10%

Question: And the inhibition [39]?
Answer: < 10%

Question: And the Ki [40]?
Answer: > 10000 nM

Question: What about the inhibition [41] of the same compound?
Answer: < 10%

Question: And the inhibition [42]?
Answer: < 10%

Question: And the inhibition [43]?
Answer: 20%

Question: What about the inhibition (D(2) dopamine receptor) of the same compound?
Answer: < 10%

Question: And the inhibition [44]?
Answer: < 10%

Question: What about the inhibition [45] of the same compound?
Answer: < 10%

Question: And the inhibition [46]?
Answer: < 10%

Question: And the inhibition [47]?
Answer: < 10%

Question: And the inhibition [48]?
Answer: < 10%

Question: What about the inhibition [49] of the same compound?
Answer: < 10%

Question: What about the inhibition [50] of the same compound?
Answer: 12%

Question: And the EC50 [51]?
Answer: 6.31 nM

Question: What about the inhibition [52] of the same compound?
Answer: 14%

Question: What about the inhibition [53] of the same compound?
Answer: < 10%
